Experimental data from ChEMBL document CHEMBL1157183, “Synthesis and discovery of a novel pyrazole derivative as an inhibitor of apoptosis through modulating integrin beta4, ROS, and p53 levels in vascular endothelial cells” (2008).
Active and inactive are the calls of the source. The rule behind the calls is not given here.

Assays:
HUVEC [1] = assay: Suppression of apoptosis in HUVEC cells at 25 uM by MTT assay; type: functional, cell-based; settings: Homo sapiens
Outline: (§1)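 Sub-confluent HUVECs, passages 10–20, were washed and cultured in M199 without serum and FGF-2. They were treated at 5, 10, 20, 25, 50 and 100 µM (DMSO vehicle at a non-toxic final level). Viability was measured by MTT at 24 and 48 h against deprived control and full-medium normal cells; n = 3.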

HUVEC [2] = assay: Induction of apoptosis in HUVEC cells at 50 uM by MTT assay; type: functional, cell-based; settings: Homo sapiens; outline: as §1
HUVEC [3] = assay: Induction of apoptosis in HUVEC cells at 100 uM by MTT assay; type: functional, cell-based; settings: Homo sapiens; outline: as §1
HUVEC [4] = assay: Increase in cell viability of HUVEC cells at 25 uM; type: functional, cell-based; settings: Homo sapiens; outline: as §1
HUVEC [5] = assay: Inhibition of nuclear DNA condensation in HUVEC cells at 25 uM after 24 hrs by acridine orange staining assay; type: functional, cell-based; settings: Homo sapiens
Outline: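 Serum/FGF-2-deprived HUVECs were treated with 25 µM for 24 h, then stained with acridine orange for 5 min. Nuclear condensation and fragmentation were examined by laser scanning confocal microscopy.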

HUVEC [6] = assay: Inhibition of DNA fragmentation in HUVEC cells at 25 uM after 24 hrs by TUNEL assay; type: functional, cell-based; settings: Homo sapiens
Outline: (§2)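 TUNEL staining was done on HUVECs deprived of serum and FGF-2 (basal M199) and treated with 25 µM for 24 h. Apoptotic cells were quantified as a percentage from fluorescent micrographs, relative to deprived control and to cells in M199 with 20% FBS plus 70 ng/mL FGF-2.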

HUVEC [7] = assay: Reduction of serum and FGF2 deprivation-induced apoptosis in HUVEC cells at 25 uM after 24 hrs; type: functional, Homo sapiens; design: scale not given: the % may be the effect or the level left; outline: as §2
HUVEC [8] = assay: Decrease in integrin beta4 level in HUVEC cells at 25 uM after 12 hrs in absence of serum and FGF2; type: functional, Homo sapiens
Outline: (§3)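 HUVECs, passages 10–20, grown to sub-confluence, washed and switched to basal M199 without FBS and FGF-2; 25 µM in DMSO for 12, 24 or 48 h. Comparators were cells kept in M199 with 20% FBS plus 70 ng/mL FGF-2 and cells in basal medium alone. Immunofluorescence used rabbit anti-human integrin β4 and FITC-IgG secondary, read by laser scanning confocal microscopy as relative fluorescence intensity; n = 3.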

HUVEC [9] = assay: Decrease in integrin beta4 level in HUVEC cells at 25 uM after 24 hrs in absence of serum and FGF2; type: functional, Homo sapiens; outline: as §3
HUVEC [10] = assay: Decrease in integrin beta4 level in HUVEC cells at 25 uM after 48 hrs in absence of serum and FGF2; type: functional, Homo sapiens; outline: as §3
HUVEC [11] = assay: Decrease in serum and FGF2 deprivation-induced intracellular ROS level in HUVEC cells; type: functional, cell-based; settings: Homo sapiens
Outline: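 Intracellular ROS measured with the DCHF probe, which oxidises to fluorescent DCF. Cells were HUVECs in basal M199 lacking serum and FGF-2, exposed to 25 µM for 12, 24 and 48 h. Fluorescence was imaged by laser scanning confocal microscopy and expressed as relative DCF intensity per cell in the scanned area; n = 3.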

HUVEC [12] = assay: Decrease in serum and FGF2 deprivation-induced p53 level in HUVEC cells; type: functional, cell-based; settings: Homo sapiens
Outline: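 Serum/FGF-2-deprived HUVECs (basal M199) received 25 µM for 12, 24 and 48 h. Comparators were cells in M199 with 20% FBS and 70 ng/mL FGF-2 and untreated deprived cells. p53 was detected by immunofluorescence with rabbit anti-human p53 and FITC-IgG secondary, semiquantified as relative intensity by confocal microscopy; n = 3.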

CCOC(=O)c1c(-c2ccccc2Cl)nn(-c2ccccc2)c1C
Activity (HUVEC [1]): Active
Activity (HUVEC [2]): Active
Activity (HUVEC [3]): Active
Activity (HUVEC [4]): Active
Activity (HUVEC [5]): Active
Activity (HUVEC [6]): Active
Activity (HUVEC [7]): 19.16%
Flu intensity (HUVEC [8]): 6.307
Flu intensity (HUVEC [9]): 9.083
Flu intensity (HUVEC [10]): 13.14
Activity (HUVEC [11]): Active
Activity (HUVEC [12]): Active
